Experimental data from ChEMBL document CHEMBL1671813, “Discovery of potent competitive antagonists and positive modulators of the P2X2 receptor” (J Med Chem, 2011).

Experiments:
P2X purinoceptor 2 = molecular target: T1, P2X purinoceptor 2 (Rattus norvegicus, UniProt P49653); experiment: Antagonist activity against rat P2X2 receptor expressed in Xenopus laevis oocyte assessed as inhibition of ATP-induced inward current by two-electrode voltage-clamp electrophysiology
T1 sequence (P49653 whole entry): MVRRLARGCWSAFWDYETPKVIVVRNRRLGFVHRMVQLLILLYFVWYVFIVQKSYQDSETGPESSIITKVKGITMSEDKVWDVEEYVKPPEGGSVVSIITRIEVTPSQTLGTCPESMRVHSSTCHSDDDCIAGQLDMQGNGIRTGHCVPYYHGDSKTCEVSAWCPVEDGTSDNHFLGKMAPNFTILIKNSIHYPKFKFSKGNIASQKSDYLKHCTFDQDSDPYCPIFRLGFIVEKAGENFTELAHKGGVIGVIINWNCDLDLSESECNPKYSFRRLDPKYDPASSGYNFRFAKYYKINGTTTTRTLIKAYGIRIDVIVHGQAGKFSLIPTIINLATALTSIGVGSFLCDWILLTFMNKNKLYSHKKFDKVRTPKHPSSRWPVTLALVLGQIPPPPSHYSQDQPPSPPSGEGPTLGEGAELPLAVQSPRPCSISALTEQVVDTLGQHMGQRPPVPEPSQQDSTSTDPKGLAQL

P2X purinoceptor 4 = molecular target: T2, P2X purinoceptor 4 (Rattus norvegicus, UniProt P51577); experiment: Antagonist activity against rat P2X4 receptor expressed in Xenopus laevis oocyte assessed as inhibition of ATP-induced inward current by two-electrode voltage-clamp electrophysiology
T2 sequence (P51577 whole entry): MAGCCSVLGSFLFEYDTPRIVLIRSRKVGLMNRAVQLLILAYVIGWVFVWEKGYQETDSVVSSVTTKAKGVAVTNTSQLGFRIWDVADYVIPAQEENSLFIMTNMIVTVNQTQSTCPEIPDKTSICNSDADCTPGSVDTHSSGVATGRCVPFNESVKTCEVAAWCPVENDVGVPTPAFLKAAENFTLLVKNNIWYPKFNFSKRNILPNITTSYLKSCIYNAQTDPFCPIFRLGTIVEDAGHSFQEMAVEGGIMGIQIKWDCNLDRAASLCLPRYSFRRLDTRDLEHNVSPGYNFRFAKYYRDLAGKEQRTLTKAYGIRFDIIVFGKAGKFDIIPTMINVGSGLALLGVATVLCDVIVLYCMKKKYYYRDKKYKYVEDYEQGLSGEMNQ

P2Y purinoceptor 4 = P2Y purinoceptor 4 (Homo sapiens, UniProt P51582); experiment: Antagonist activity against human P2Y4 receptor expressed in 1321N1 astrocytoma cells by calcium mobilization assay; assay type: functional, cell-based
In short: (§1)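 Astrocytoma cell lines stably transfected with human P2Y2, human P2Y4 or rat P2Y6 receptor. Inhibition of receptor-mediated intracellular calcium mobilization was measured.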

[1] = molecular target: P2Y purinoceptor 6 (Rattus norvegicus) (UniProt Q63371); experiment: Antagonist activity against rat P2Y6 receptor expressed in 1321N1 astrocytoma cells by calcium mobilization assay
P2Y purinoceptor 2 = P2Y purinoceptor 2 (Homo sapiens, UniProt P41231); experiment: Antagonist activity against human P2Y2 receptor expressed in 1321N1 astrocytoma cells by calcium mobilization assay; assay type: functional, cell-based
In short: as §1

Sequence of P2Y purinoceptor 4 (P51582 whole entry): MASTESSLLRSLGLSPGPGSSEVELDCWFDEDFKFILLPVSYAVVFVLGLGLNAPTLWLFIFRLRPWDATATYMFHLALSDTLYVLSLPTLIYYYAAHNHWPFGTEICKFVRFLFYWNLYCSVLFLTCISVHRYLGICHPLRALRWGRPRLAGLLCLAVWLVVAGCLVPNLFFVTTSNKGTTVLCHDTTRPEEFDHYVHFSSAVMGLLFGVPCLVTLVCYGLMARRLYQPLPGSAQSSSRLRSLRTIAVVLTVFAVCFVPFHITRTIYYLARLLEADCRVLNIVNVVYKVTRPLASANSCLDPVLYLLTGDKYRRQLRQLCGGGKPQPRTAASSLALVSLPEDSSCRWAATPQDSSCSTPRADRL
Sequence of P2Y purinoceptor 2 (P41231 whole entry): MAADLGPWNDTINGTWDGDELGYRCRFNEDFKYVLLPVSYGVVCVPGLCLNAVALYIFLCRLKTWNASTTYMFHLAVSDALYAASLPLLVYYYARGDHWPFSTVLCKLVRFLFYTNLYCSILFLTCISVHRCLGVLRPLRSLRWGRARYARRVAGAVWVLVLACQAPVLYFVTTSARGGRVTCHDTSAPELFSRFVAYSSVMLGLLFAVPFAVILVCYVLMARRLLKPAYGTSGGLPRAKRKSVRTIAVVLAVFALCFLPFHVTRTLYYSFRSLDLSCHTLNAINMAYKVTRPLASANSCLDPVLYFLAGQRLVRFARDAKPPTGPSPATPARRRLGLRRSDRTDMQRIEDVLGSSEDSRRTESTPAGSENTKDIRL

| IC50 (P2X purinoceptor 2) | IC50 (P2X purinoceptor 4) | IC50 (P2Y purinoceptor 4) | IC50 [1] | IC50 (P2Y purinoceptor 2) | SMILES |
| --- | --- | --- | --- | --- | --- |
| 1730 nM | > 10 µM | – | – | – | COc1ccc(Nc2cc(S(=O)(=O)O)c(N)c3c2C(=O)c2ccccc2C3=O)cc1 |
| 1000 nM | > 10 µM | – | – | – | Cc1ccccc1Nc1cc(S(=O)(=O)O)c(N)c2c1C(=O)c1ccccc1C2=O |
| 1000 nM | > 10 µM | – | – | – | Cc1c(N)cccc1Nc1cc(S(=O)(=O)O)c(N)c2c1C(=O)c1ccccc1C2=O |
| 100 nM | – | 21.8 µM | > 10 µM | – | Nc1c(S(=O)(=O)O)cc(Nc2cccc(Cl)c2)c2c1C(=O)c1ccccc1C2=O |
| 1000 nM | > 10 µM | – | – | – | Nc1c(S(=O)(=O)O)cc(Nc2ccccc2C(=O)O)c2c1C(=O)c1ccccc1C2=O |
| 2000 nM | > 10 µM | – | – | – | COc1ccccc1Nc1cc(S(=O)(=O)O)c(N)c2c1C(=O)c1ccccc1C2=O |
| 1000 nM | > 10 µM | – | – | – | CCOc1ccccc1Nc1cc(S(=O)(=O)O)c(N)c2c1C(=O)c1ccccc1C2=O |
| 1000 nM | > 10 µM | – | – | – | Nc1c(S(=O)(=O)O)cc(Nc2cccc(Br)c2)c2c1C(=O)c1ccccc1C2=O |
| > 10000 nM | > 10 µM | – | – | – | Nc1c(S(=O)(=O)O)cc(Nc2ccccc2S(=O)(=O)O)c2c1C(=O)c1ccccc1C2=O |
| 1000 nM | > 10 µM | – | – | – | Nc1ccccc1Nc1cc(S(=O)(=O)O)c(N)c2c1C(=O)c1ccccc1C2=O |
| > 1000 nM | – | – | – | – | CCc1cccc(Nc2cc(S(=O)(=O)O)c(N)c3c2C(=O)c2ccccc2C3=O)c1 |
| 1000 nM | > 10 µM | – | 84.6 µM | – | Nc1c(S(=O)(=O)O)cc(Nc2ccccc2)c2c1C(=O)c1ccccc1C2=O [ACID BLUE 25] |
| 1000 nM | > 10 µM | – | – | – | Cc1cccc(Nc2cc(S(=O)(=O)O)c(N)c3c2C(=O)c2ccccc2C3=O)c1C |
| 1000 nM | > 10 µM | – | – | – | Nc1c(S(=O)(=O)O)cc(Nc2ccccc2O)c2c1C(=O)c1ccccc1C2=O |
| 1000 nM | > 10 µM | – | – | – | Nc1cccc(Nc2cc(S(=O)(=O)O)c(N)c3c2C(=O)c2ccccc2C3=O)c1 |
| > 10000 nM | > 10 µM | – | – | – | Nc1ccc(Nc2cc(S(=O)(=O)O)c(N)c3c2C(=O)c2ccccc2C3=O)cc1 |
| 1000 nM | > 10 µM | – | – | – | Nc1c(S(=O)(=O)O)cc(Nc2ccc(F)cc2)c2c1C(=O)c1ccccc1C2=O |
| 1000 nM | > 10 µM | – | – | – | Cc1ccc(Nc2cc(S(=O)(=O)O)c(N)c3c2C(=O)c2ccccc2C3=O)cc1 |
| > 1000 nM | – | – | – | – | Nc1c(S(=O)(=O)O)cc(Nc2cccc(F)c2)c2c1C(=O)c1ccccc1C2=O |
| 1000 nM | > 10 µM | – | – | – | Cc1ccc(Nc2cc(S(=O)(=O)O)c(N)c3c2C(=O)c2ccccc2C3=O)c(C)c1 |
| > 10000 nM | > 10 µM | – | – | – | Nc1c(S(=O)(=O)O)cc(Nc2cccc3ccccc23)c2c1C(=O)c1ccccc1C2=O |

Further lines, the molecule ahead of its results:

| SMILES | IC50 (P2X purinoceptor 2) | IC50 (P2X purinoceptor 4) | IC50 (P2Y purinoceptor 4) | IC50 [1] | IC50 (P2Y purinoceptor 2) |
| --- | --- | --- | --- | --- | --- |
| COc1cc(Nc2cc(S(=O)(=O)O)c(N)c3c2C(=O)c2ccccc2C3=O)cc(OC)c1 | > 1000 nM | – | – | – | – |
| Cc1cc(C)c(Nc2cc(S(=O)(=O)O)c(N)c3c2C(=O)c2ccccc2C3=O)c(C)c1N | 1000 nM | > 10 µM | – | – | – |
| CCOP(=O)(Cc1ccc(Nc2cc(S(=O)(=O)O)c(N)c3c2C(=O)c2ccccc2C3=O)cc1)OCC | 1000 nM | > 10 µM | – | – | – |
| Nc1c(S(=O)(=O)O)cc(Nc2cc(Cl)ccc2C(=O)O)c2c1C(=O)c1ccccc1C2=O | 1000 nM | > 10 µM | – | – | – |
| COc1nc(Cl)nc(Nc2ccc(Nc3cc(S(=O)(=O)O)c(N)c4c3C(=O)c3ccccc3C4=O)cc2S(=O)(=O)O)n1 | 582 nM | > 10 µM | > 10 µM | > 10 µM | 24.2 µM |
| Nc1c(S(=O)(=O)O)cc(Nc2ccc(O)c(C(=O)O)c2)c2c1C(=O)c1ccccc1C2=O | 1000 nM | > 10 µM | – | – | – |
| Nc1c(S(=O)(=O)O)cc(Nc2ccc(S(=O)(=O)O)cc2)c2c1C(=O)c1ccccc1C2=O | 1000 nM | > 10 µM | – | – | – |
| Nc1c(S(=O)(=O)O)cc(Nc2ccc(S(=O)(=O)O)c(Nc3nc(O)nc(O)n3)c2)c2c1C(=O)c1ccccc1C2=O | 300 nM | – | – | – | – |
| Nc1c(S(=O)(=O)O)cc(Nc2ccc(Cl)cc2C(=O)O)c2c1C(=O)c1ccccc1C2=O | 1000 nM | > 10 µM | – | – | – |
| Nc1c(S(=O)(=O)O)cc(Nc2cccc(Nc3nc(Cl)nc(Cl)n3)c2)c2c1C(=O)c1ccccc1C2=O | 86 nM | – | 10 µM | > 10 µM | 24.3 µM |
| Nc1c(S(=O)(=O)O)cc(Nc2ccc(O)cc2)c2c1C(=O)c1ccccc1C2=O | 588 nM | > 10 µM | 2.22 µM | 5.3 µM | – |
| CC(=O)Nc1ccc(Nc2cc(S(=O)(=O)O)c(N)c3c2C(=O)c2ccccc2C3=O)cc1 | 690 nM | > 10 µM | – | – | – |
| Nc1c(S(=O)(=O)O)cc(Nc2ccc(Nc3nc(Cl)nc(Nc4ccccc4S(=O)(=O)O)n3)c(S(=O)(=O)O)c2)c2c1C(=O)c1ccccc1C2=O [CIBACRON BLUE 3GA] | > 1000 nM | 40 µM | – | – | – |
| Nc1c(S(=O)(=O)O)cc(Nc2cc(F)cc(F)c2)c2c1C(=O)c1ccccc1C2=O | > 1000 nM | – | – | – | – |
| Nc1c(S(=O)(=O)O)cc(Nc2cccc([N+](=O)[O-])c2)c2c1C(=O)c1ccccc1C2=O | > 1000 nM | – | – | – | – |
| Nc1cc(Nc2cc(S(=O)(=O)O)c(N)c3c2C(=O)c2ccccc2C3=O)cc(C(=O)O)c1 | 1000 nM | > 10 µM | – | – | – |

| SMILES | IC50 (P2X purinoceptor 2) | IC50 (P2X purinoceptor 4) | IC50 (P2Y purinoceptor 4) | IC50 [1] | IC50 (P2Y purinoceptor 2) |
| --- | --- | --- | --- | --- | --- |
| Nc1ccc(Nc2cc(S(=O)(=O)O)c(N)c3c2C(=O)c2ccccc2C3=O)cc1S(=O)(=O)O | 1000 nM | > 10 µM | – | – | – |
| Nc1c(S(=O)(=O)O)cc(Nc2ccc(Nc3nc(Cl)nc(Cl)n3)c(S(=O)(=O)O)c2)c2c1C(=O)c1ccccc1C2=O | 1160 nM | > 10 µM | – | – | – |
| Nc1cc(Nc2cc(S(=O)(=O)O)c(N)c3c2C(=O)c2ccccc2C3=O)ccc1S(=O)(=O)O | 1000 nM | > 10 µM | – | – | – |
| Nc1c(S(=O)(=O)O)cc(Nc2ccc(CC(=O)O)cc2)c2c1C(=O)c1ccccc1C2=O | 1000 nM | > 10 µM | – | – | – |
| Cc1cccc(Nc2cc(C)c(N)c3c2C(=O)c2ccccc2C3=O)c1 | > 10000 nM | > 10 µM | – | – | – |
| Nc1c(S(=O)(=O)O)cc(Nc2ccc(Oc3ccccc3)cc2)c2c1C(=O)c1ccccc1C2=O | 1000 nM | > 10 µM | – | – | – |
| Nc1c(S(=O)(=O)O)cc(Nc2ccc(Nc3ncccn3)c(S(=O)(=O)O)c2)c2c1C(=O)c1ccccc1C2=O | 1000 nM | > 10 µM | – | – | – |
| Nc1c(S(=O)(=O)O)cc(Nc2ccc(C(=O)O)cc2)c2c1C(=O)c1ccccc1C2=O | 1000 nM | > 10 µM | – | – | – |
| Cc1cc(Nc2ccccc2)c2c(c1N)C(=O)c1ccccc1C2=O | > 10000 nM | > 10 µM | – | – | – |
| Nc1c(S(=O)(=O)O)cc(Nc2cccc(C(=O)O)c2)c2c1C(=O)c1ccccc1C2=O | 1000 nM | > 10 µM | – | – | – |
| Nc1c(S(=O)(=O)O)cc(Nc2cccc(C(F)(F)F)c2)c2c1C(=O)c1ccccc1C2=O | > 1000 nM | – | – | – | – |
| Nc1c(S(=O)(=O)O)cc(Nc2ccc(Nc3nc(O)nc(O)n3)cc2)c2c1C(=O)c1ccccc1C2=O | 197 nM | > 10 µM | 10 µM | – | 30 µM |
| Nc1c(S(=O)(=O)O)cc(Nc2ccc(Nc3ncccn3)cc2)c2c1C(=O)c1ccccc1C2=O | > 1000 nM | > 10 µM | – | – | – |
| Nc1c(S(=O)(=O)O)cc(NC2CCCCC2)c2c1C(=O)c1ccccc1C2=O | 1000 nM | > 10 µM | – | – | – |
| Cc1cc(C)c(Nc2cc(S(=O)(=O)O)c(N)c3c2C(=O)c2ccccc2C3=O)c(C)c1 [ACID BLUE 129] | 1000 nM | > 10 µM | – | – | – |
